Compound activity: PubChem, several laboratories
An excerpt weighted towards active compounds, which were near 1.5% of everything screened.
HNF4A DNA FP – change in binding of human HNF4 alpha to DNA; 360,000 tested, 0.3% active; AID 1224865; activity change, % at 10 µM; HNF4a-FITC DNA binding, fluorescence polarization, 1 h; in the data active = activity change above about 30%, passing the limit was not always enough
Target sequence (P41235 whole entry, looked up): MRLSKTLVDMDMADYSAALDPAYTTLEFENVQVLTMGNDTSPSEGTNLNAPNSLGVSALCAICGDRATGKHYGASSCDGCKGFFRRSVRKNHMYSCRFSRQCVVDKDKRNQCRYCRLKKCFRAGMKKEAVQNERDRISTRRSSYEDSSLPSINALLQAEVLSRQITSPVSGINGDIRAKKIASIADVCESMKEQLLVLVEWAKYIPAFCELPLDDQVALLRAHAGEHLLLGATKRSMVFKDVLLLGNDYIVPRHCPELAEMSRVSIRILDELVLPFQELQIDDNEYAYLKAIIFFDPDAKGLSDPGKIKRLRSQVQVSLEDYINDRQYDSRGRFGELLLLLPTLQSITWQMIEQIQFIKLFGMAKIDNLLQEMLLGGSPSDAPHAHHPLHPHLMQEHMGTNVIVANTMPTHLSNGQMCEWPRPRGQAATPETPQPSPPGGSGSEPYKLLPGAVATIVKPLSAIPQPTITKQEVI
CSN inh – inhibitors of human CSN-mediated cullin deneddylation. Purified CSN, SCF-Nedd8-OG deneddylation, fluorescence polarization. inhibition, % at 12.5 µM. 360,000 tested, 0.38% active. AID 651999;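 active = pattern-corrected inhibition above about 35%, with an unprinted fluorescence ratio check between 0.5 and 1.5, limit read from the data, passing the limit was not always enough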;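 note: 0% = enzyme with substrate and 100% = substrate without enzyme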
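Material: human Csn5 produced in HEK293T cells; Input: enzyme 0.24 nM; Reagent: SCFSkp2-Nedd8OG substrate at 10 nM final; Dosing: 12.5 µM compound; Incubation: 90 min reaction at room temperature; Detection: fluorescence polarization of the substrate; Evaluation: % inhibition of substrate cleavage by Csn5; Control set: substrate-only high control, full reaction low control.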
Rpn11 inh – inhibitors of human proteasome Rpn11 | 360,000 tested, 0.59% active | inhibition, % at 20 µM | O00487 | human 26S proteasome, Ub4-pepOG fluorescence polarization; 20S core pre-blocked with epoxomicin;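 active = inhibition at 20 µM, scaled to each plate's controls, above about 33%, limit read from the data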
TPT1 inh – inhibitors of Candida albicans tRNA 2'-phosphotransferase TPT1; recombinant caTPT1, FP RNA substrate dephosphorylation; inhibition, % at 5 µM; 300,000 tested, 0.81% active; AID 1962;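 active = inhibition above the mean of all tested compounds plus 3 SD, set per screening campaign, cut at about 24% in these data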;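 note: plate controls were DMSO alone for no effect and ferristatin control at 100 nM for full effect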
TPT1 inh confirm – TPT1 (C. albicans) inhibition, confirmation | shares compounds with TPT1 inh | recombinant caTPT1, fluorescence polarization, RNase T1 coupled | 2,400 tested, 74% active | inhibition, % at 5 µM;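 active = inhibition above the primary screen limit, the mean inhibition of all tested compounds plus 3 SD, cut at about 25% in these data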
RNase T1 inh – blocks Aspergillus oryzae RNase T1, a TPT1 counter-screen; shares compounds with TPT1 inh; RNase T1 cleavage, fluorescence polarization, 1536-well; inhibition, % at 5 µM; 2,400 tested, 83% active; AID 2153;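 active = inhibition above the solvent-only control well mean plus 3 SD, limit set per screening run, cut at about 23% in these data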;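 note: plate controls were DMSO wells with enzyme for no effect and wells without RNase T1 for full effect; inhibitors block cleavage so intact labeled substrate keeps polarization high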
Target sequence (P00651 whole entry, looked up): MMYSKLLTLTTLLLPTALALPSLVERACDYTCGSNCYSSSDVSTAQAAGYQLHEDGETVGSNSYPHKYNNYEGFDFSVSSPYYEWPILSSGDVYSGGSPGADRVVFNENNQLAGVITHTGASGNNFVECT
Starred values were filed as active, the others as inactive; . = not tested or not shown.

SMILES	HNF4A DNA FP	CSN inh	Rpn11 inh	TPT1 inh	TPT1 inh confirm	RNase T1 inh
CCCCn1c(-c2csc(C(C)C)c2)n[nH]c1=S	-2.1	-12.2	3.4	60.8*	5.8	7.6
Cn1cccc1C(=O)/C(C#N)=C/c1ccc(F)cc1	20.6	28.8	.	52.8*	79.7*	95.6*
Cc1cc(OCc2nc(N)nc(N)c2-c2ccc(Cl)c(Cl)c2)ccc1[N+](=O)[O-]	1.3	-0.8	-4.6	.	.	.
O=C(/C=C/Nc1ccccc1)c1ccccc1	-0.5	0.7	-1.5	2.7	.	.
CCc1nnc(NS(=O)(=O)c2ccc(N/C=C(\C=O)c3nc4cc(Cl)ccc4o3)cc2)s1	3.4	7.7	11.7	80.5*	10.9	17.2
COc1ccc(-c2ccc(C(=O)Nc3cccc(NS(C)(=O)=O)c3)c3occc23)c(C)c1	2.5	1.1	8.6	.	.	.
N#Cc1ccc(-c2ccccc2)nc1SCC(=O)c1cccc(Cl)c1	3.9	3.5	4.6	45.0*	27.4*	36.0*
O=C(O)c1ccc(-c2nc(-c3ccccc3)c(-c3ccccc3)[nH]2)cc1	-0.2	-3.9	4.6	-1.5	.	.
COC(=O)C(=O)C/C(=N/Nc1ncnc2ccccc12)c1ccc(Cl)cc1	3.8	4.2	16.3	58.5*	12.6	18.3
COc1cc2cc(C(=O)NC(C)c3cccc4ccccc34)c(N)nc2cc1OC (centres undefined)	-1.4	-2.7	.	.	.	.
COC(=O)/C=C/c1ccc2c(c1)OCO2	0.5	-8.7	1.7	4.9	.	.
CC(C)(C)NC(=O)C1N(c2cccnc2)C(=O)C2C(C(=O)Nc3ccccc3F)C3(C)C=CC21O3 (centres undefined)	4.9	-3.3	-10.3	73.0*	7.3	10.5
CNc1ccc(Br)cc(C(=O)/C=C/c2cccc(OC)c2OC)c1=O	0.1	14.6	-5.7	41.3*	65.3*	76.1*
COC(=O)c1ccc(NC(=O)CSc2nn3c(=O)c(C)nnc3s2)cc1	1.5	-3.9	3.6	1.4	.	.
O=C(Cn1c(Cc2ccccc2)nc2ccccc21)NCc1ccc2c(c1)OCO2	0.6	-0.6	-13.6	61.0*	10.3	16.3
O=CNCc1nc2ccccc2n1CCCc1ccccc1	2.9	0.0	-5.7	5.1	.	.
CCOC(=O)C1=CN(Cc2ccco2)S(=O)(=O)NC1c1ccc(F)c(Cl)c1 (centres undefined)	-2.7	-4.5	-0.1	.	.	.
CCc1ccc(/C=C2\Oc3c(ccc(O)c3CN3CCN(C)CC3)C2=O)cc1	11.3	4.0	16.6	26.0*	27.5*	37.6*
CCOc1ccccc1C1C(C#N)=C(N)Oc2n[nH]c(CC)c21 (centres undefined)	2.6	4.5	1.1	-0.1	.	.
N#Cc1c(-c2ccccc2)nc(SCC(=O)N(c2ccccc2)c2ccccc2)[nH]c1=O	3.9	3.5	-5.3	33.6*	10.9	18.4
Cc1ccc(NC(=O)COC(=O)C2CC2(Cl)Cl)cc1C (centres undefined)	1.3	-7.7	1.1	0.6	.	.
CC1(C)CC(NNCCC#N)=CC(=[N+]2CCCC2)C1	4.5	-5.5	3.5	48.7*	54.3*	69.2*
Cc1cc(C)n(CC(O)Cn2c(C)c(C)c3ccccc32)n1 (centres undefined)	13.2	27.9	44.4*	46.4*	5.4	10.3
CN(C)c1ccc(/C=C(\Cl)c2nc3ccccc3s2)cc1	46.1*	22.7	.	72.6*	84.1*	90.5*
CN(C(=O)c1cncc(Br)c1)C1C2CC3CC(C2)CC1C3 (centres undefined)	1.3	1.1	1.1	0.4	.	.
SMILES	HNF4A DNA FP	CSN inh	Rpn11 inh	TPT1 inh	TPT1 inh confirm	RNase T1 inh
O=C(N/N=C/c1ccc(N2CCOCC2)cc1)c1ccc(NS(=O)(=O)c2cccs2)cc1	0.3	-2.3	1.3	2.2	.	.
O=C(O)CSc1ncnc2scc(-c3ccccc3)c12	4.6	1.0	0.6	1.4	.	.
COc1ccc2cc(C(=O)NCc3ccccc3CN3CCCC3)ccc2c1	4.3	1.7	-17.4	.	.	.
CCc1ccc(N2CC(C(=O)Nc3ccccc3N3CCCC3)CC2=O)cc1 (centres undefined)	-4.3	0.2	-6.6	.	.	.
COc1ccc(C(=O)c2sc3nc(-c4ccc(OC)cc4)ccc3c2N)cc1	15.9	4.1	23.2	53.7*	83.3*	91.0*
Cn1cc(CNCc2ccccc2OCC(O)CN2CCc3ccccc3C2)cn1 (centres undefined)	3.4	-5.8	-0.6	26.4*	9.4	11.5
CCC(C)NC(=O)c1cc2c(=O)[nH]c3ccc(C)cc3c2s1 (centres undefined)	0.9	16.4	5.4	29.4*	6.9	14.3
CN(C)c1ccc(/C=C(\C#N)C(=O)c2ccccc2)cc1	77.0*	76.9	.	158.3*	162.4*	149.6*
Cn1cccc1C(C#N)c1cccc(F)c1C#N (centres undefined)	-4.0	-6.9	-7.7	-1.2	.	.
Cc1cc(C)cc(Nc2ccc(C(=O)O)cc2N)c1	4.3	-2.1	0.9	28.6*	6.8	10.3
Cn1cccc1/C=C1/SC(=S)N(CC(=O)O)C1=O	80.7*	50.1*	.	89.2*	110.2*	120.3*
COc1ccc(C(=O)/C=C/Nc2ccc([N+](=O)[O-])cc2C)c(OC)c1	19.4	8.5	27.9	4.3	.	.
CCn1c(O)c(C=Nc2ccccc2)sc1=S	.	.	.	24.8*	22.1	27.6*
Nc1c(C(=O)O)sc2nc(-c3ccccc3)cc(-c3ccc(F)cc3)c12	34.7*	8.0	.	28.8*	27.3*	38.5*
O=C(Nc1ccc2oc(-c3ccncc3)nc2c1)c1ccco1	0.9	7.7	5.8	3.1	.	.
O=[N+]([O-])c1ccc(-c2nc(-c3cccs3)c(-c3cccs3)[nH]2)cc1	32.1	28.3	.	63.4*	60.4*	76.7*
CC[C@H](C)/C=C(C)/C=C/C1=CC2=CC(=O)[C@]3(C)OC(=O)[C@@H](C(C)=O)[C@@H]3C2=CO1	4.3	11.5	29.7	26.6*	29.1*	40.3*
CCOC(=O)c1sc(=NC(=O)c2cccc(OC)c2)n(C)c1C	-1.0	-4.3	3.9	63.8*	5.0	5.2
O=C(Nc1ccc(S(=O)(=O)Nc2nccs2)cc1)c1cnc(Cl)c(Cl)c1	-2.1	7.0	4.5	32.9*	30.8*	47.6*
CCOc1ccccc1C(=O)Nc1nccs1	-2.6	4.0	3.6	26.8*	11.5	13.0
CCC1=C(c2ccc(OC)cc2)CCC(C(=O)O)C1C (centres undefined)	1.6	-2.7	2.2	.	.	.
COc1ccc(NC(=O)/C=C/c2ccccc2)c([N+](=O)[O-])c1	1.8	-2.1	-1.0	2.9	.	.
CN(C)/N=C/C=C1\CC/C(=C\c2ccc(Br)cc2)C1=O	28.5	22.2	32.3	77.3*	55.4*	65.7*
Cc1cc(SCC#N)nc2ccccc12	3.2	3.8	-0.4	2.0	.	.
COc1cc(C)c(NC(=O)COc2ccc3c(c2)CCC3)cc1OC	-2.0	1.8	1.0	.	.	.
N#Cc1c(-c2ccco2)cc(-c2ccccn2)nc1N	2.4	25.0	12.4	28.3*	14.6	17.9
